# Data: ChEMBL document CHEMBL1123921, “Quinolonecarboxylic acids. 2. Synthesis and antibacterial evaluation of 7-oxo-2,3-dihydro-7H-pyrido[1,2,3-de][1,4]benzothiazine-6-carboxylic acids” (J Med Chem, 1987)
# Assays:
# [1] = Total clearance was determined in rat at 25 mg/kg intraperitoneal dosage; format: ADME, organism-based; parameters: dose 25 mg/kg, route intraperitoneal; settings: in vivo, ip, read-out: Clearance (converted)
# Summary of the method: (§1)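 Fasted male Wistar rats (180–230 g) given the drug ip in carboxymethyl cellulose. Plasma and urine extracted with CHCl₃ from citrate buffer pH 6.2 with internal standard. Analysis by reverse-phase C-18 HPLC, 0.1% AcOH/MeOH gradient, 245 nm UV. Urinary clearance and total clearance derived as pharmacokinetic parameters.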
# [2] = Peak plasma concentration at a dose of 20 mg/kg, oral route in monkey (Macaca fascicularis) suspended in carboxymethyl cellulose (CMC);Range is between (5.5-6); format: ADME, organism-based; parameters: dose 20 mg/kg, route oral; settings: cynomolgus monkey, read-out: Activity
# Summary of the method: (§2)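 Four male beagle dogs or two Macaca fascicularis monkeys dosed orally, suspended in carboxymethyl cellulose. Venous blood collected into heparinized tubes and plasma separated by low-speed centrifugation. Urine gathered in metabolic cages. Unchanged drug measured by C-18 HPLC (extraction, UV 245 nm).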
# [3] = Peak plasma concentration at a dose of 100 mg/kg, oral route in human; format: ADME, organism-based; parameters: dose 100 mg/kg, route oral; settings: read-out: Activity
# Summary of the method: (§3)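 Four healthy volunteers of both sexes took oral capsules (100 mg units) at three dose levels. Venous blood drawn into heparinized tubes and plasma obtained by low-speed centrifugation. Urine collected. Unchanged drug in plasma and urine determined by C-18 HPLC after CHCl₃ extraction, with UV detection at 245 nm.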
# [4] = Ratio of tissue (kidney) levels to plasma levels after 15 hr of treatment; format: ADME
# Summary of the method: (§4)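 Male Wistar rats received 50 mg/kg po and were killed at 1 and 15 h. Tissue homogenates and plasma extracted with CHCl₃ after adding internal standard and pH 6.2 citrate buffer. Drug quantified by C-18 HPLC with UV at 245 nm. Tissue level divided by plasma level.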
# [5] = Half life period was determined for the compound at 400 mg/kg concentration, oral route in human; format: ADME, organism-based; parameters: dose 400 mg/kg, route oral; settings: in vivo; summary of the method: as §3
# [6] = Tissue levels determined 1 hr after peroral dose of 50 mg/kg in liver; settings: po
# [7] = Half life period was determined for the compound at 100 mg/kg concentration, os route; settings: in vivo, po
# [8] = Total clearance was determined in rat at 10 mg/kg intraperitoneal dosage; format: ADME, organism-based; parameters: dose 10 mg/kg, route intraperitoneal; settings: in vivo, ip, read-out: Clearance (converted); summary of the method: as §1
# [9] = Plasma levels determined 1 hr after peroral dose of 50 mg/kg; settings: po
# [10] = Time taken for peak plasma concentration at a dose of 25 mg/kg, os route in rat suspended in carboxymethyl cellulose (CMC); format: ADME, organism-based; parameters: dose 25 mg/kg; settings: po
# Summary of the method: (§5)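 Fasted male Wistar rats (180–230 g) dosed orally, suspended in carboxymethyl cellulose. Plasma and urine assayed by HPLC: sample plus internal standard and citrate buffer (0.1 M, pH 6.2), extracted into CHCl₃, dried, redissolved in MeOH. Separation on C-18 with 0.1% AcOH/MeOH gradient, UV detection at 245 nm.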
# [11] = Urinary clearance was determined in rat at 25 mg/kg intraperitoneal dosage; format: ADME, organism-based; parameters: dose 25 mg/kg, route intraperitoneal; settings: urine, ip, read-out: CL_renal (converted); summary of the method: as §1
# [12] = Lethal dose after single iv administration to rat was determined; format: toxicity, organism-based; settings: in vivo
# Summary of the method: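 Male Wistar rats (130-150 g) were given single intravenous doses at no fewer than three levels. Deaths were counted over 14 days, and LD50 was calculated by the Litchfield and Wilcoxon method.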
# [13] = Half life period was determined for the compound at 20 mg/kg concentration, oral route in dog(beagle); format: ADME, organism-based, Canis lupus familiaris; parameters: dose 20 mg/kg, route oral; settings: in vivo; summary of the method: as §2
# [14] = Ratio of tissue (liver) levels to plasma levels after 1 hr of treatment; format: ADME; summary of the method: as §4
# [15] = test system: Rattus norvegicus; assay: Volume of distribution at a dose of 10 mg/kg, intraperitoneal route in rat suspended in carboxymethyl cellulose (CMC); format: ADME, organism-based; parameters: dose 10 mg/kg, route intraperitoneal; settings: in vivo, ip; summary of the method: as §1
# [16] = Time taken for peak plasma concentration at a dose of 100 mg/kg, oral route in human; format: ADME, organism-based; parameters: dose 100 mg/kg, route oral; summary of the method: as §3
# [17] = Half life period was determined for the compound at 10 mg/kg concentration, intraperitoneal route; settings: in vivo, ip
# [18] = test system: Homo sapiens; assay: Urinary clearance was determined at 100 mg/kg oral dosage in human; format: ADME, organism-based, Urine; parameters: dose 100 mg/kg, route oral; settings: in vivo; summary of the method: as §3
# [19] = Time taken for peak plasma concentration at a dose of 50 mg/kg, os route in rat suspended in carboxymethyl cellulose (CMC); format: ADME, organism-based; parameters: dose 50 mg/kg; settings: po; summary of the method: as §5
# [20] = Urinary excretion for the compound was evaluated as percent dose excreted at 400 mg/kg oral dosage in human; format: ADME, organism-based; parameters: dose 400 mg/kg, route oral; settings: urine; summary of the method: as §3
# [21] = Urinary excretion for the compound was evaluated as percent dose excreted at 10 mg/kg intraperitoneal dosage; format: ADME, organism-based; parameters: dose 10 mg/kg, route intraperitoneal; settings: urine, ip; summary of the method: as §1
# [22] = Peak plasma concentration at a dose of 20 mg/kg, oral route in dog(beagle) suspended in carboxymethyl cellulose (CMC); format: ADME, organism-based, Canis lupus familiaris; parameters: dose 20 mg/kg, route oral; settings: read-out: Activity; summary of the method: as §2
# [23] = Ratio of AUC from os administration to AUC from ip administration at a dose of 25 mg/kg; format: ADME, organism-based; parameters: dose 25 mg/kg, route intraperitoneal; settings: in vivo
# Summary of the method: (§6)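 Fasted male Wistar rats (180–230 g), drug suspended in carboxymethyl cellulose, given orally or ip. Plasma (heparinized) and urine from metabolic cages were sampled at various times. The unchanged drug was measured by HPLC after CHCl3 extraction at pH 6.2 with an internal standard, on a C-18 column with an AcOH/MeOH gradient and UV detection at 245 nm. Interassay and intraassay variability was about 10%.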
# [24] = Peak plasma concentration at a dose of 200 mg/kg, oral route in human; format: ADME, organism-based; parameters: dose 200 mg/kg, route oral; settings: read-out: Activity; summary of the method: as §3
# [25] = Lethal dose after single iv administration to mouse was determined; format: toxicity, organism-based; settings: in vivo
# [26] = Urinary excretion for the compound was evaluated as percent dose excreted at 50 mg/kg os dosage; format: ADME, organism-based; parameters: dose 50 mg/kg; settings: urine, po; summary of the method: as §5
# [27] = Ratio of urinary excretion after os administration to ip administration; format: ADME, organism-based, Urine; settings: in vivo; summary of the method: as §6
compound,measurement,setting,value
CN1CCN(c2c(F)cc3c(=O)c(C(=O)O)cn4c3c2SCC4)CC1 [RUFLOXACIN],CL/F,[1],4.18 mL/min/kg
same,Cmax,[2],5500 ng/mL
same,Cmax,[3],1870 ng/mL
same,Kp at 15 h,[4],2.7
same,half-life,[5],1920 min
same,concentration at 1 h,[6],80 µg/mL
same,half-life,[7],522 min
same,CL/F,[8],4.22 mL/min/kg
same,concentration at 1 h,[9],10000 ng/mL
same,Tmax,[10],1 h
same,CL renal,[11],0.79 mL/min/kg
same,LD50,[12],285 mg/kg
same,half-life,[13],720 min
same,Kp at 1 h,[14],8
same,Vd,[15],3 L/kg
same,Tmax,[16],4 h
same,half-life,[17],594 min
same,CL_renal,[18],5.6 mL/h/kg
same,Tmax,[19],1 h
same,dose excreted,[20],33%
same,dose excreted,[21],26%
same,Cmax,[22],5700 ng/mL
same,Ratio,[23],0.85
same,Cmax,[24],1920 ng/mL
same,LD50,[25],224 mg/kg
same,dose excreted,[26],16.7%
same,Ratio,[27],0.91
